Assay results from ChEMBL document CHEMBL1127464, “Inhibitors of HIV-1 proteinase containing 2-heterosubstituted 4-amino-3-hydroxy-5-phenylpentanoic acid: synthesis, enzyme inhibition, and antiviral activity” (J Med Chem, 1994).

Experiments:
Pepsin A = Pepsin A (Sus scrofa, UniProt P00791); test: Selectivity for their inhibitory potency against porcine pepsin
Method in brief: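 Porcine pepsin assayed in 0.1 M glycine–HCl, pH 2.0, with 0.5% hemoglobin substrate and [14C]methylhemoglobin tracer.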

Renin = biological target: T1, Renin (Homo sapiens, UniProt P00797); test: Selectivity for their inhibitory potency against human renin
T1 sequence (P00797 whole entry): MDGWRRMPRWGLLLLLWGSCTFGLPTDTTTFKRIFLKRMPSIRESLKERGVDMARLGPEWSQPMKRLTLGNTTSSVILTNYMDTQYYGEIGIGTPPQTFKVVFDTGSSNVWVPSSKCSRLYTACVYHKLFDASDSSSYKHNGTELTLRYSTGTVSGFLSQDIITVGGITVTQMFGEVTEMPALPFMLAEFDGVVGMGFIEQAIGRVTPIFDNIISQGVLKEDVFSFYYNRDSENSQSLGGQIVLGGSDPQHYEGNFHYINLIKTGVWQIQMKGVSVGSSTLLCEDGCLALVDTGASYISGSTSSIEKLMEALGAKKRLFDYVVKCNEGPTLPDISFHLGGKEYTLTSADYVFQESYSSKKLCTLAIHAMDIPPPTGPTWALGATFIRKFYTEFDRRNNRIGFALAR

[1] = biological target: Human immunodeficiency virus type 1 protease (Human immunodeficiency virus 1, UniProt Q72874); test: Inhibitory constant against HIV-1 protease
Method in brief: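 HIV-1 proteinase expressed in E. coli JM 105 and purified to homogeneity. Initial rates were taken from the absorbance decrease at 298 nm. IC50 came from a fit of the initial velocities. Ki was derived from IC50 accounting for enzyme, substrate and Km. Mean of two determinations.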

MT4 [2] = test: Antiviral activity by analysis of p24 antigen concentration for HIV-1 strain IIIB in de novo infected MT-4 cells; assay type: functional, cell-based; conditions: Homo sapiens
Cathepsin D [3] = biological target: T2, Cathepsin D (Homo sapiens, UniProt P07339); test: (§1) Selectivity for their inhibitory potency against human cathepsin D.
T2 sequence (P07339 65-162 limits assumed): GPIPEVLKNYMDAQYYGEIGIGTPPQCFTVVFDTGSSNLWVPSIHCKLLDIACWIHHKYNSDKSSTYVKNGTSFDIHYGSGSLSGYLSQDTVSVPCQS
T2 sequence (P07339 169-412 limits assumed): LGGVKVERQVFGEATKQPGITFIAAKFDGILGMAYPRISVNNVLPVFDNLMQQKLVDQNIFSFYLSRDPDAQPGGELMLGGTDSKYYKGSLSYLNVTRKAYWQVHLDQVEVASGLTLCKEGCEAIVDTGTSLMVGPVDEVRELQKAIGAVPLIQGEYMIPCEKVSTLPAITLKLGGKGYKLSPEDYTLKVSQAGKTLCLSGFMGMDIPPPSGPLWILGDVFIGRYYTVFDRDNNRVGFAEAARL

[4] = system: Human immunodeficiency virus 1; test: Antiviral activity by observing cytopathic effect induced by HIV-1 strain IIIB in de novo infected MT-4 cells; assay type: functional, organism-based; conditions: Human immunodeficiency virus 1, MT4
MT4 [5] = test: Antiviral activity by analysis of p26 antigen concentration for HIV-2 strain EHO, replication in MT-4 cells; assay type: functional, cell-based; conditions: Homo sapiens
Cathepsin D [6] = biological target: T2, Cathepsin D; test: as §1; assay type: functional

Pepsin A, sequence (P00791 whole entry): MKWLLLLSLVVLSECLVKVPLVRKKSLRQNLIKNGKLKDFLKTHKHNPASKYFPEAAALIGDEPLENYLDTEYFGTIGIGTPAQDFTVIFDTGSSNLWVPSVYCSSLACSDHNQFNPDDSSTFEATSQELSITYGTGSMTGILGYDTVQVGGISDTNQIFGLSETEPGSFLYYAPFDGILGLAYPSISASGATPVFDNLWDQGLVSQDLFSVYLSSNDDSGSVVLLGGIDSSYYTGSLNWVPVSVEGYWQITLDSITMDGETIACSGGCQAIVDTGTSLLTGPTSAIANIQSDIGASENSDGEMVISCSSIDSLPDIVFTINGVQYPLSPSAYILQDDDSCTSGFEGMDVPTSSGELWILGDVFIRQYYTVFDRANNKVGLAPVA

SMILES	IC50 (Pepsin A)	IC50 (Renin)	Ki [1]	IC50 (MT4 [2])	IC50 (Cathepsin D [3])	IC50 [4]	IC50 (MT4 [5])	IC50 (Cathepsin D [6])
COc1ccc(CN[C@@H](C(=O)N[C@H](C(=O)NCc2nc3ccccc3[nH]2)C(C)C)[C@H](O)[C@H](Cc2ccccc2)NC(=O)[C@@H](NC(=O)CCc2ccc(O)cc2)C(C)(C)C)cc1	> 10000 nM	> 10000 nM	13 nM	21 nM	> 10000 nM	96 nM	–	–
COc1ccc(CN[C@@H](C(=O)N[C@H](C(=O)NCc2ccccc2)C(C)C)[C@H](O)[C@H](Cc2ccccc2)NC(=O)[C@@H](NC(=O)OCc2ccccc2)C(C)C)cc1	> 10000 nM	> 10000 nM	7.4 nM	132 nM	110 nM	320 nM	810 nM	–
CC(C)[C@H](NC(=O)[C@H](NCc1ccccc1)[C@H](O)[C@H](Cc1ccccc1)NC(=O)[C@@H](NC(=O)OCc1ccccc1)C(C)(C)C)C(=O)NCc1ccccc1	> 10000 nM	> 10000 nM	9.2 nM	93 nM	60 nM	320 nM	1400 nM	–
CC(C)[C@H](NC(=O)[C@H](NCc1ccc(Cl)cc1)[C@H](O)[C@H](Cc1ccccc1)NC(=O)[C@@H](NC(=O)OCc1ccccc1)C(C)(C)C)C(=O)NCc1nc2ccccc2[nH]1	> 10000 nM	> 10000 nM	7.5 nM	11.3 nM	1800 nM	34 nM	240 nM	–
COc1ccc(CN[C@@H](C(=O)N[C@H](C(=O)NCc2nc3ccccc3[nH]2)C(C)C)[C@H](O)[C@H](Cc2ccccc2)NC(=O)[C@@H](NC(=O)OCc2ccccc2)C(C)C)cc1	> 10000 nM	> 10000 nM	3.4 nM	9.7 nM	380 nM	25 nM	460 nM	–
CC(C)[C@H](NC(=O)OCc1ccccc1)C(=O)N[C@@H](Cc1ccccc1)[C@@H](O)[C@@H](NCc1ccccc1)C(=O)N[C@H](C(=O)NCc1ccccc1)C(C)C	> 10000 nM	> 10000 nM	6.1 nM	315 nM	–	580 nM	> 3000 nM	35 nM
COc1ccc(CN[C@@H](C(=O)N[C@H](C(=O)NCc2nc3ccccc3[nH]2)C(C)C)[C@H](O)[C@H](Cc2ccccc2)NC(=O)[C@@H](NC(=O)C(C)Oc2ccccc2)C(C)(C)C)cc1 (stereo not given in full)	> 10000 nM	> 10000 nM	6 nM	7.9 nM	2000 nM	38 nM	470 nM	–
COc1ccc(CN[C@@H](C(=O)N[C@H](C(=O)NCc2nc3ccccc3[nH]2)C(C)C)[C@H](O)[C@H](Cc2ccccc2)NC(=O)[C@@H](NC(=O)OCc2ccccc2)C(C)(C)C)cc1	> 10000 nM	> 10000 nM	4.6 nM	5.4 nM	1000 nM	14 nM	385 nM	–
